# Measured values: the EternaBench riboswitch data
# Test system: MS2 coat protein
# Experiment: apparent Kd, MS2 coat protein; higher = weaker binding; RNA-MaP array; FMN 200 µM where present
# In short: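 Each design was made on Illumina sequencing-chip clusters by stalled E. coli RNA polymerase and titrated with SNAP-549-labelled MS2 coat protein from 0.7 or 1.5 nM, doubling to 3 µM, in the absence and then the presence of constant ligand. The buffer was 100 mM Tris-HCl pH 7.5, 80 mM KCl, 4 mM MgCl2, BSA, DTT, yeast tRNA and Tween-20. The apparent Kd is the median of filtered per-cluster fits of binding curves, with green signal normalised to red-channel RNA signal and control-cluster median Fmax.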
# [1] = designed as: OFF switch for flavin mononucleotide, no ligand
# [2] = ligand present: flavin mononucleotide, designed as: OFF switch for flavin mononucleotide
# [3] = designed as: ON switch for flavin mononucleotide, no ligand
# [4] = ligand present: flavin mononucleotide, designed as: ON switch for flavin mononucleotide
sequence,measurement,setting,value
CCUGUUUGAUUCCUCUUAUACAUGAGGAUCACCCAUGUUAUCGAGGAUAUGCAUUAGAGUGUUUAGCAGAAGGCGAUGUAAUUG,apparent Kd,[1],6.12 nM
same,apparent Kd,[2],17.5 nM
CUUAUGUGAGGAUAUGUACAGAAAAAACUGGGUGUAACUGUACAGAAGGCACAUGAGGAUCACCCAUGUGCCUU,apparent Kd,[1],16.9 nM
same,apparent Kd,[2],13.8 nM
GGAUCUAUGUAGAAGGCUGUCUUAAAAUAGGACAGAGGAUAUACAUGAGGAUCACCCAUGUACUCCUUUAAAAGGAUCCAAAUA,apparent Kd,[1],5.77 nM
same,apparent Kd,[2],11 nM
CCCGUGUAAGGAUAUGACAAUGGUAUCUUCGGAUACCAUUGUCAGAAGGUACAUGAGGAUCACCCAUGUAACAC,apparent Kd,[1],28.8 nM
same,apparent Kd,[2],108 nM
UAGCGGUAGGGAGGAUAUGCGAAAGGAAGGCCCGCAGAAGGCCUUACAUGAGGAUCACCCAUGUAGGAUGCCUGGGUGGUGCCC,apparent Kd,[1],14.5 nM
same,apparent Kd,[2],26.4 nM
CCAUGGCUGUGAGGAUAUGUCUGACAAAGUCAGACAGAAGGCACAUGAGGAUCACCCAUGUGAGGAAAACCACAUUUGCCAUGG,apparent Kd,[1],5.81 nM
same,apparent Kd,[2],6.29 nM
AGAUCAGUCUGAGUGCCUCGCGCGAGAAGGUACAGUGUUGUCCUGUUACAUGAGGAUCACCCAUGUAAGGAUAUCGCCGAGGAG,apparent Kd,[1],7.86 nM
same,apparent Kd,[2],28.4 nM
AUGCUCAUAGGAUAUAGAUUGAUUCACAUGAGGAUCACCCAUGUAAACUCUACUUUUUAACUAGAAGGAUGUUUUU,apparent Kd,[1],24.7 nM
same,apparent Kd,[2],23.5 nM
CUGGAUAGAGGAUAUUGUACUGCUGACAUGAGGAUCACCCAUGUAUGUUAACUCGGCCGUCGAGAAGGCUAACAAG,apparent Kd,[1],37.7 nM
same,apparent Kd,[2],17.9 nM
AACGGGUGGGUAGGAUAUGGCUAUGUCUCAUUGCUAGAAGGACCAGCUGCUACAUGAGGAUCACCCAUGUCGUAGUGCACCCAC,apparent Kd,[3],93.2 nM
same,apparent Kd,[4],24.5 nM
AACAAACGCCUAGGAUAUCAUACUCGAGCGGUCUGAGAAGGAGGCAAGCUUGGGUCCUCAGCACAUGAGGAUCACCCAUGUAAG,apparent Kd,[1],303 nM
same,apparent Kd,[2],57.2 nM
AAUCCACAUGAGGAUCACCCAUGUCAGGAUAUCGCGCGCGCGUUUUCGGUCUUUCGCGCGAGAAGGGACGGCUG,apparent Kd,[1],17.7 nM
same,apparent Kd,[2],23.5 nM
UGACAUAUAUAGAAGGGUAUGUGGGAAUUACAUGAGGAUCACCCAUGUUUUAUAGGAUAUGUAUAUAGUUUUUAAUCAAGUUUA,apparent Kd,[1],35.1 nM
same,apparent Kd,[2],26.9 nM
AUAAAUCAUGUAGGAUAUGCGUGGCGAAGCUAUGCAGAAGGACAUGAGGAUCACCCAUGUCUUUCCGUCUGCGUACAGACGGGA,apparent Kd,[1],30.9 nM
same,apparent Kd,[2],225 nM
GCAAAGCCUGACAUGAGGAUCACCCAUGUUAGAUUGUUAUGUCAGGAUAUUGUCUAGACACUAGACAAGAAGGGAUGCUUUGCU,apparent Kd,[3],366 nM
same,apparent Kd,[4],34.2 nM
AGCUGUGGCCGAGGAUAUCUAUCCCAAAUAACCGAAAUAUAAUCGGACAUGAGGAUCACCCAUGUAGAGAAGGCGGUCUCAGCA,apparent Kd,[2],35.1 nM
AAGGGACAUGAGGAUCACCCAUGUUCGAAAGACGAUGGAUCGCAGGAUAUCCAGUGUUAGAGAGAGGAGAAGGGUGAUCCUAUU,apparent Kd,[3],36.3 nM
same,apparent Kd,[4],27.7 nM
GCAUGGGCCGUCAGGAUAUAGGCGCCGUGAAGGUAUUAGAAGGGACAUGAGGAUCACCCAUGUAUGAGAAAAGA,apparent Kd,[1],36.7 nM
same,apparent Kd,[2],42.7 nM
UGUAUCUAGUAAGGAUAUACUAUUGAUUCAAUUGUAGAAGGUACAGACAUGAGGAUCACCCAUGUAGUUAUGGAUAUUAGAUAU,apparent Kd,[3],74.1 nM
same,apparent Kd,[4],42.3 nM
GAUACACAUGAGGAUCACCCAUGUGAGGAUAUGCGUACGUUGUCCGUAGGCGACGUGCGCAGAAGGCGCUUGGU,apparent Kd,[1],72.2 nM
same,apparent Kd,[2],75 nM
GGAGAUUACUCAGGAUAUCGCUAGACCGACAUGAGGAUCACCCAUGUGGGUGACGCGGUGGGCUACGAGAAGGGAGAAGUGCCC,apparent Kd,[1],11.5 nM
same,apparent Kd,[2],11.7 nM
GAAGAGACAGGAUAUACAUGAGGAUCACCCAUGUGAGGAUGUUGGAGGCGGAGGAGGUGUAGAAGGGUCAAAGA,apparent Kd,[1],31.2 nM
same,apparent Kd,[2],28.7 nM
UGUCGGAGCAGAGGAUAUACAUGAGGAUCACCCAUGUAAUAAAUCCAAGCCUGGAAACAGGCAAUGUAGAAGGCUGCUCCGACA,apparent Kd,[1],16.8 nM
same,apparent Kd,[2],80.2 nM
UUAAAUCAUGUAGGAUAUGCAUGGCGAAGCUACGCAGAAGGACAUGAGGAUCACCCAUGUGCUAGCUACCGAGUUCGGUGGCAA,apparent Kd,[1],71.3 nM
same,apparent Kd,[2],283 nM
GCAGCAAUUUAAAACAUGAGGAUCACCCAUGUCGAGUGUUAUGAGGAUAUGCAUCGGAUGAAGAUGCAGAAGGCAUUGUGCUGC,apparent Kd,[3],6.32 nM
same,apparent Kd,[4],6.72 nM
UUAAUGUCAGGAUAUCUUAGGUGGGUGCGAAGAUUCAUUUUGGAGAAGGGACAUGAGGAUCACCCAUGUACCUU,apparent Kd,[1],18.7 nM
same,apparent Kd,[2],19.5 nM
AGAUAGUUAUAACGCCAUCCCUACAUGAGGAUCACCCAUGUGCAGGAUAUAGGCUUGAAGCAAACCUAGAAGGGCACAGGUUGA,apparent Kd,[1],15.8 nM
same,apparent Kd,[2],35.9 nM
CGUCUGUGAGGAUAUGGUAUCGUUUACAUGAGGAUCACCCAUGUUUCAUGGGACUAGAGACUAGAAGGUACUGACG,apparent Kd,[1],1310 nM
same,apparent Kd,[2],870 nM
UUGGAGUACGUAGGAUAUGUAGGAUAUUCCUACAUGAGGAUCACCCAUGUAAGCAUGGAAGAAGGACAGAAGGACGUGCUCCAU,apparent Kd,[3],223 nM
same,apparent Kd,[4],14.9 nM
ACAGAGGCUGACAUGAGGAUCACCCAUGUUAGAUUGUUAUGUCAGGAUAUUAUCUGGCAACCAGAUGAGAAGGGACCCUCUGUG,apparent Kd,[3],22.6 nM
same,apparent Kd,[4],7.54 nM
UGUUCUAUGUAGAAGGCCCAUAUCUGUUCUUAGGGAGGAUAUACAUGAGGAUCACCCAUGUGUAGAGCUGGUGGACUGGUCAGC,apparent Kd,[1],15.4 nM
same,apparent Kd,[2],35.5 nM
AUUUAGUGAGGAUAUGUGGCUUCGAUCGUGAGAUCGAGGCUACAGAAGGCACAUGAGGAUCACCCAUGUUCCUC,apparent Kd,[1],37.6 nM
same,apparent Kd,[2],498 nM
AUAUCUUGUCAAGGAUAUGUUGUAUUGAUCUGAAAACAUGAGGAUCACCCAUGUAUACGGUGGGAACAGAAGGUGAAUGUAGAA,apparent Kd,[1],532 nM
same,apparent Kd,[2],674 nM
GUAUAUAUUACAUGAGGAUCACCCAUGUCAGAACGGGUAAUCAGAAGGUAUUAUUAGAGAAAGGGUAAGGAUAUGAUUAUAUAU,apparent Kd,[3],605 nM
same,apparent Kd,[4],224 nM
CCACGUCCCAUUAACAUGAGGAUCACCCAUGUCAAAAGACAUGAGGAUAUGCAUCCUAAUUGGAUGCAGAAGGCAUGGACGUGG,apparent Kd,[3],814 nM
same,apparent Kd,[4],87.1 nM
UGAUCUCGGGUUAGGAUAUACUGACAACAUAGACAGUAGAAGGAACAUGAGGAUCACCCAUGUGCAUUAACCAU,apparent Kd,[1],25.1 nM
same,apparent Kd,[2],59.3 nM
UGCGAACAGGCUAACAUGAGGAUCACCCAUGUGGACUCAUGGUAGGAUAUCGGGAAGGAGGAAACCGAGAAGGGCCGGUGAGCA,apparent Kd,[3],133 nM
same,apparent Kd,[4],77.5 nM
GCUGCAUAGGCAGGAUAUGCAACAAUUCGAAUAAAAUAUAACGAAUUGACAUGAGGAUCACCCAUGUAGAAGGGCCUGUGCAGU,apparent Kd,[1],18.6 nM
same,apparent Kd,[2],20 nM
AAAAGUUGAGGAUAUGGCUAUUUGGACAUGAGGAUCACCCAUGUGUCUAUGGCCCGGGUGCCAGAAGGUGAUUACU,apparent Kd,[1],92.2 nM
same,apparent Kd,[2],94.3 nM
GAUUAACAUGAGGAUCACCCAUGUGAGGAUAUGGAAUGGCACAUUGUUUGAUUCCCGUCUAGAAGGCACAUCUU,apparent Kd,[1],44.5 nM
same,apparent Kd,[2],41.6 nM
AGUACUCAAAGAGUACCAAUACGAACAUGAGGAUCACCCAUGUAGGAUAUGCUACUCAAAGAGUAGCAGAAGGACAUGUGCCUA,apparent Kd,[1],18.2 nM
same,apparent Kd,[2],82.3 nM
CGCAUGCGUAGUAUUAGUUGCUGACAGGAUAUGACAUGAGGAUCACCCAUGUGAAUUAAGAAGAGUCAGAAGGGUCACGUUGCG,apparent Kd,[1],11.6 nM
same,apparent Kd,[2],10.6 nM
UUAAAUCAUGUAGGAUAUGCAUGGCGAAGCUACGCAGAAGGACAUGAGGAUCACCCAUGUUAGAGCUACCGAGUUCGGUGGCAA,apparent Kd,[1],112 nM
same,apparent Kd,[2],210 nM
GGAAAUCAUGUAGGAUAUGCAUGGCGAAGCUACGCAGAAGGACAUGAGGAUCACCCAUGUUCUAGCUACCGAGUUCGGUGGCAA,apparent Kd,[1],21.6 nM
same,apparent Kd,[2],114 nM
GGAUCGAAUGUCAGGAUAUACCACUGGAUACAGUGGUAGAAGGGACAUGAGGAUCACCCAUGUGUUAUCGAUCC,apparent Kd,[1],40.4 nM
same,apparent Kd,[2],114 nM
AUCAUUCGUGUAGGAUAUGCGUCAGAAACUGAUGCAGAAGGACAUGAGGAUCACCCAUGUCUUUCUCGAGCUGUAGCUCGAGGA,apparent Kd,[1],21.3 nM
same,apparent Kd,[2],145 nM
AGAGAUACGCUCGUCGGACACCGACAUGAGGAUCACCCAUGUAGAAGGCGAUGCGCAACUCGCAUUGAGGAUAUAUAAUGCAGC,apparent Kd,[1],6 nM
same,apparent Kd,[2],5.74 nM
AGCUGUGGCCGAGGAUAUCUGUCUCAUAAAACCGAAAUAUAAUCGGACAUGAGGAUCACCCAUGUAGAGAAGGCGGUCUCAGCA,apparent Kd,[1],21.3 nM
same,apparent Kd,[2],83.7 nM
AAACAUGUCCGAGGAUAUCUGGAAACAUUUCCAAGAGAAGGCGGACAUGAGGAUCACCCAUGUCUCUCCUCAUCACAUCCAAGU,apparent Kd,[1],9.27 nM
same,apparent Kd,[2],79.3 nM
AUUAGGUCAGGAUAUACAUGAGGAUCACCCAUGUAGGUGGAACCUUUAUCGGGUGACCGUAGAAGGGACAUCAA,apparent Kd,[1],41.1 nM
same,apparent Kd,[2],76.3 nM
UGUGCCGGAUCAGGAUAUCCACAGCGGCAAUCACAUGAGGAUCACCCAUGUGGAGAAGGGAUUCGCGAAUUAAUAUCUCGAUAA,apparent Kd,[1],33.5 nM
same,apparent Kd,[2],56.6 nM
UUAAUAAUACAAGGAUAUCAAUUGUUCUUAAGACAUACAUGAGGAUCACCCAUGUUAAUAUAUGUUGAGAAGGUGUAUUUUCAG,apparent Kd,[3],35.7 nM
same,apparent Kd,[4],26.7 nM
CGCCUGGGAGGAUAUCCAAUAUAUGACAUGAGGAUCACCCAUGUUUCCACUCGUACCUCCGGAGAAGGCCCUGCGU,apparent Kd,[1],22.2 nM
same,apparent Kd,[2],23.5 nM
GGACGGUUAGUUAGGAUAUGCUCUACCUCGGUAGAGCAGAAGGGACAUGAGGAUCACCCAUGUGAAAACUGUUC,apparent Kd,[1],19.4 nM
same,apparent Kd,[2],21.3 nM
UGAUUACGAGGAUAUACAUGAGGAUCACCCAUGUAGUCAGGGCCCAUACUCCGAGCAUGUAGAAGGCGUUGUCU,apparent Kd,[1],32.7 nM
same,apparent Kd,[2],48.8 nM
